According to ChEMBL document CHEMBL1145801, “Inhibition of Cdc25 phosphatases by indolyldihydroxyquinones” (J Med Chem, 2003):

Legend:
[1] = target: T1, M-phase inducer phosphatase 2 (Homo sapiens, UniProt P30305); experiment: Eight point inhibitory concentration against Cell division cycle 25B was determined
T1 sequence (P30305 whole entry): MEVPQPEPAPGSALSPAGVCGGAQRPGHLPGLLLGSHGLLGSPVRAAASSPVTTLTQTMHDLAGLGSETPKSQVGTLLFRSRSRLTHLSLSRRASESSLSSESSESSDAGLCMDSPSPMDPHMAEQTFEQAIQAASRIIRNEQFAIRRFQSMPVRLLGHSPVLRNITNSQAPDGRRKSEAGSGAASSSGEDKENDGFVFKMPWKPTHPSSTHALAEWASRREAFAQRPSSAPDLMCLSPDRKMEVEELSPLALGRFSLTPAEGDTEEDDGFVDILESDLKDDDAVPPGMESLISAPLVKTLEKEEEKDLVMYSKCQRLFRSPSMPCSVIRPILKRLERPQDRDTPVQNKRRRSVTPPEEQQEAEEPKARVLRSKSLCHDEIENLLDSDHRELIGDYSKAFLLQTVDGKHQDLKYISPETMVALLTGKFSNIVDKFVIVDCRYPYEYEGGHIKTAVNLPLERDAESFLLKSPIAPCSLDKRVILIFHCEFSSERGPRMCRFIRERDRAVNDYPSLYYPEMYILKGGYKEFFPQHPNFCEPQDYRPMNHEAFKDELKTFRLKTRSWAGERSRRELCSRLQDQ
Procedure, shortened: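 Cdc25B activity read by UV-vis at 477 nm as product formed from 3-O-methylfluorescein phosphate (mFP) at 50 μM (~5 × Km), time-dependent, initial-velocity conditions (2–5% turnover); eight inhibitor concentrations, IC50 fitted to eq 1. Each reaction compared with a simultaneous no-inhibitor control; selected compounds run in duplicate.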

[2] = target: T2, M-phase inducer phosphatase 3 (Homo sapiens, UniProt P30307); experiment: Eight point inhibitory concentration against Cell division cycle 25 degree C was determined
T2 sequence (P30307 whole entry): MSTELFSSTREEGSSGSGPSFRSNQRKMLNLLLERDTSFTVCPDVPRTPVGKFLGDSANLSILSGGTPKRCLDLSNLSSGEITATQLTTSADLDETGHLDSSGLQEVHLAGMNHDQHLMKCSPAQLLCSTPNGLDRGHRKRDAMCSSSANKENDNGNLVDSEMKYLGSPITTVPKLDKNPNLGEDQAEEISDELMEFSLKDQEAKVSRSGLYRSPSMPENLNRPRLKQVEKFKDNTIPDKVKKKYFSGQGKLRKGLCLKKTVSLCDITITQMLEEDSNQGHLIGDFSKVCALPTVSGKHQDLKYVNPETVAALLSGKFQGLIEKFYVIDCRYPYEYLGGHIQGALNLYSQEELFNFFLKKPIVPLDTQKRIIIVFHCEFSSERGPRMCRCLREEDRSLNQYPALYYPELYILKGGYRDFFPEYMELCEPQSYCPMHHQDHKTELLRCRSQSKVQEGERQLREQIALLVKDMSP
Procedure, shortened: (§1)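 Phosphatase activity measured with 3-O-methylfluorescein phosphate at 50 μM (~5 × Km), product formation followed at 477 nm by UV-vis under initial velocity conditions (2–5% turnover) in time-dependent assays. Eight inhibitor concentrations were used, and IC50 was obtained by fitting to a dose–response equation.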

[3] = target: T3, M-phase inducer phosphatase 2 (Homo sapiens) (UniProt P30305); experiment: Percent inhibition of cell division cycle 25B at 50 uM
T3 sequence (whole entry): T1 sequence (P30305 whole entry)
Procedure, shortened: (§2)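 Single-point screen at 50 μM inhibitor against Cdc25A, Cdc25B or Cdc25C with 50 μM 3-O-methylfluorescein phosphate, product followed at 477 nm in time-dependent assays. Activity was compared with a simultaneous no-inhibitor control, and selected compounds were run in duplicate (average error ±7%).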

[4] = target: T4, M-phase inducer phosphatase 3 (Homo sapiens) (UniProt P30307); experiment: Percent inhibition of cell division cycle 25 degree C at 50 uM; procedure, shortened: as §2
T4 sequence (whole entry): T2 sequence (P30307 whole entry)

[5] = target: T5, M-phase inducer phosphatase 1 (Homo sapiens) (UniProt P30304); experiment: Percent inhibition of cell division cycle 25A at 50 uM; procedure, shortened: as §2
T5 sequence (whole entry): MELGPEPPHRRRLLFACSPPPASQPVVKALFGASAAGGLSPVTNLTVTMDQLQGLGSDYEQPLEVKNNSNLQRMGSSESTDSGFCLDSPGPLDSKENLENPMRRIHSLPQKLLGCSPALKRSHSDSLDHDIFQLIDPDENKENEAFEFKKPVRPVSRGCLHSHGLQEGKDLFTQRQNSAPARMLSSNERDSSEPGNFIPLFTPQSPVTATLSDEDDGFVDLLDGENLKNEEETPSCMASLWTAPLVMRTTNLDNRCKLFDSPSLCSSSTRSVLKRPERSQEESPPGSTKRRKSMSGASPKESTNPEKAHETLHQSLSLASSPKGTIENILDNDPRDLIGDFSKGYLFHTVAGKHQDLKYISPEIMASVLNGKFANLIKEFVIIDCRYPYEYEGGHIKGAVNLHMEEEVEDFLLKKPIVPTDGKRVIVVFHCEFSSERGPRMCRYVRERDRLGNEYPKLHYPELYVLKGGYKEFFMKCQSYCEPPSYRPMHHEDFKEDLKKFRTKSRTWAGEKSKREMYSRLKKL

[6] = target: T6, M-phase inducer phosphatase 1 (Homo sapiens, UniProt P30304); experiment: Eight point inhibitory concentration against Cell division cycle 25A was determined; procedure, shortened: as §1
T6 sequence (P30304 whole entry): T5 sequence (whole entry)

SMILES | IC50 [1] | IC50 [2] | inhibition [3] | inhibition [4] | inhibition [5] | IC50 [6]
O=C1C=C(O)C(=O)C(c2c[nH]c3c(Cc4ccccc4)cccc23)=C1O | 2.3 µM | 15 µM | 97% | 98% | 100% | 2.3 µM
O=C1C=C(O)C(=O)C(c2c[nH]c3cc(F)ccc23)=C1O | – | – | 90% | 48% | 97% | –
O=C1C=C(O)C(=O)C(c2c[nH]c3cccc(Br)c23)=C1O | – | – | 6% | 54% | 51% | –
CC(C)=CCc1c(Cl)ccc2c(C3=C(O)C(O)=CC(=O)C3=O)c[nH]c12 | 7.2 µM | 11 µM | – | – | – | 4 µM
O=C1C=C(O)C(=O)C(c2c[nH]c3cccc(Cl)c23)=C1O | > 50 µM | > 50 µM | 21% | 0% | 22% | 28 µM
O=C1/C(=N/CCc2cc(Br)c(O)c(Br)c2)C=C(O)c2cccnc21 | 35 µM | 35 µM | – | – | – | 15 µM
O=C1C=C(O)C(=O)C(c2c[nH]c3ccc(F)cc23)=C1O | – | – | 32% | 23% | 39% | –
O=C1C=C(O)C(=O)C(c2c[nH]c3cc(OCc4ccccc4)ccc23)=C1O | – | – | 97% | 92% | 82% | –
O=C1C=C(O)C(=O)C(c2c[nH]c3ccc(Br)cc23)=C1O | – | – | 55% | 26% | 83% | 5.8 µM
O=C1C=C(O)C(=O)C(c2c[nH]c3cccc(OCc4ccccc4)c23)=C1O | – | – | 0% | 2% | 48% | –
O=C1C=C(O)C(=O)C(c2c[nH]c3cccc(F)c23)=C1O | – | – | 5% | 0% | 20% | –
O=C1C=C(O)C(=O)C(c2c[nH]c3cc4c(cc23)OCO4)=C1O | – | – | 88% | 63% | 99% | –
COc1cc2[nH]cc(C3=C(O)C(O)=CC(=O)C3=O)c2cc1OC | – | – | 19% | 20% | 54% | –
O=C1C=C(O)C(=O)C(c2c[nH]c3ccc(OCc4ccccc4)cc23)=C1O | – | – | 50% | 26% | 100% | 5.5 µM
O=C1C=C(O)C(=O)C(c2c[nH]c3c(Br)cccc23)=C1O | – | – | 45% | 11% | 11% | –
CC(C)=CCC/C(C)=C/Cc1cccc2c(C3=C(O)C(O)=CC(=O)C3=O)c[nH]c12 | – | 10 µM | 95% | 96% | 86% | 1 µM
O=C1C=C(O)C(=O)C(c2c[nH]c3c(F)cccc23)=C1O | – | – | 67% | 68% | 100% | –
O=C1C=C(O)C(=O)C(c2c[nH]c3ccc(Cl)cc23)=C1O | – | – | 32% | 45% | 59% | –

Other lines, results leading:

IC50 [1] | IC50 [2] | inhibition [3] | inhibition [4] | inhibition [5] | IC50 [6] | SMILES
– | – | 0% | 21% | 12% | – | C=CC(C)(C)c1[nH]c2ccccc2c1C1=C(O)C(O)=CC(=O)C1=O
– | – | 9% | 28% | 39% | – | Cc1cccc2[nH]cc(C3=C(O)C(O)=CC(=O)C3=O)c12
– | – | 0% | 0% | 0% | – | Cc1[nH]c2c(C)cccc2c1C1=C(O)C(O)=CC(=O)C1=O
– | – | 16% | 0% | 0% | – | Cc1ccc2c(C3=C(O)C(O)=CC(=O)C3=O)c(C)[nH]c2c1
> 50 µM | > 50 µM | 32% | 0% | 22% | 35 µM | O=C1C=C(O)C(=O)C(c2c(C3CC3)[nH]c3ccccc23)=C1O
– | – | 15% | 13% | 0% | – | COc1cccc2c(C3=C(O)C(O)=CC(=O)C3=O)c[nH]c12
– | – | 16% | 28% | 66% | – | Cc1ccc2c(C3=C(O)C(O)=CC(=O)C3=O)c[nH]c2c1
– | – | 38% | 18% | 40% | – | O=C1C=C(O)C(=O)C(c2c(-c3ccccc3)[nH]c3ccccc23)=C1O
– | – | 0% | 1% | 0% | – | Cc1cccc2c(C3=C(O)C(O)=CC(=O)C3=O)c[nH]c12
– | – | 17% | 0% | 0% | – | CC1(c2[nH]c3ccccc3c2C2=C(O)C(O)=CC(=O)C2=O)CC1
7.2 µM | > 50 µM | 33% | 37% | 93% | 7.2 µM | CC(C)(C)c1cccc2c(C3=C(O)C(O)=CC(=O)C3=O)c[nH]c12
– | – | 0% | 31% | 0% | – | COc1ccc2[nH]c(C)c(C3=C(O)C(O)=CC(=O)C3=O)c2c1
24 µM | 15 µM | 79% | 75% | 99% | 2.5 µM | O=C1C=C(O)C(=O)C(c2c[nH]c3c2ccc2ccccc23)=C1O
– | – | 9% | 5% | 24% | – | Cc1[nH]c2ccccc2c1C1=C(O)C(O)=CC(=O)C1=O
– | – | 11% | 0% | 30% | – | CC(C)(C)c1[nH]c2ccccc2c1C1=C(O)C(O)=CC(=O)C1=O
– | – | 0% | 0% | 0% | – | COc1ccc2[nH]cc(C3=C(O)C(O)=CC(=O)C3=O)c2c1
– | – | 11% | 22% | 44% | – | CC1(c2[nH]c3ccccc3c2C2=C(O)C(O)=CC(=O)C2=O)CCCCC1
– | – | 42% | 19% | 18% | – | Cn1cc(C2=C(O)C(O)=CC(=O)C2=O)c2ccccc21
– | – | 13% | 0% | 7% | – | CC(C)c1[nH]c2ccccc2c1C1=C(O)C(O)=CC(=O)C1=O
– | – | 20% | 25% | 18% | – | Cc1ccc2[nH]c(C)c(C3=C(O)C(O)=CC(=O)C3=O)c2c1
– | – | 36% | 14% | 15% | – | CCc1[nH]c2ccccc2c1C1=C(O)C(O)=CC(=O)C1=O
– | – | 42% | 30% | 0% | – | Cc1[nH]c2ccc(Cl)cc2c1C1=C(O)C(O)=CC(=O)C1=O
– | – | 32% | 20% | 9% | – | Cc1ccc2c(C3=C(O)C(O)=CC(=O)C3=O)c[nH]c2c1C
– | – | 23% | 54% | 0% | – | O=C1C=C(O)C(=O)C(c2c[nH]c3c(Cl)cccc23)=C1O
– | – | 21% | 19% | 40% | – | COc1cccc2[nH]cc(C3=C(O)C(O)=CC(=O)C3=O)c12
